Assay outcomes: PubChem, several laboratories
PAFAH1B2 FP inh = inhibitors of human PAFAH1B2. P68402. recombinant PAFAH1B2, FP-rhodamine activity probe, fluorescence polarization. inhibition, % at 3.39 µM. hit rate 1.2% among 340,000. AID 492953;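 active = inhibition above the mean of all tested compounds plus 3 SD, cut at about 24% in these data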;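 note: 0% = enzyme with DMSO and 100% = wells lacking PAFAH1B2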
Target sequence (P68402 whole entry, looked up): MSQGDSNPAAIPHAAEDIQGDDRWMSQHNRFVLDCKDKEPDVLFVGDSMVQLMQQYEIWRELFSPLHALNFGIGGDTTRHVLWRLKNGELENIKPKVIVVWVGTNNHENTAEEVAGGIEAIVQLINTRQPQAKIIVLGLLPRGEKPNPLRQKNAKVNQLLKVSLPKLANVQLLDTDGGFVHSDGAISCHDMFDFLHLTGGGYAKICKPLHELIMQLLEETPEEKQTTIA
Apaf-1 inh = human Apaf-1 inhibition | O14727 | reconstituted apoptosome caspase-3 activity, DEVD-Rh110 fluorescence | inhibition, % at 20 µM | hit rate 0.71% among 330,000 | AID 489030; active = inhibition of at least 40% at 20 µM;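 note: plate controls were DMSO wells for no effect and DEVD-CHO caspase inhibitor wells for full effect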
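Material: cell-free apoptosome with Apaf-1, procaspase-3 and caspase-9; Buffer or medium: Hepes pH 7.5 with detergent and BSA; Reagent: cytochrome c trigger plus (Z-DEVD)2-Rh110 caspase-3 substrate; Times: compound with Apaf-1, dATP, procaspase-3 30 min, then 50 min reaction, room temperature; Technique: Rh110 fluorescence intensity.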
PAFAH1B3 inh = PAFAH1B3 (human) inhibition | Q15102 | recombinant PAFAH1B3, FP-rhodamine probe, fluorescence polarization | inhibition, % at 3.39 µM | hit rate 0.28% among 340,000 | AID 492972;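 active = inhibition above the screen-wide average of all tested compounds plus 3 SD, cut at about 25% in these data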;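 note: 0% = enzyme with DMSO only and 100% = wells lacking PAFAH1B3 protein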
PAFAH2 FP inh = inhibitors of human PAFAH2. recombinant PAFAH2, FP-rhodamine activity probe, fluorescence polarization. inhibition, % at 3.39 µM. hit rate 0.99% among 340,000;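 active = inhibition above the mean over all tested compounds plus 3 SD, cut at about 30% in these data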;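 note: inhibitors block probe labeling of enzyme so polarization drops; 0% = enzyme with DMSO and 100% = wells lacking PAFAH2 protein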
pPAFAH inh = pPAFAH (human) enzyme inhibition; Q13093; hit rate 1.5% among 330,000; recombinant pPAFAH, FP-rhodamine probe fluorescence polarization; inhibition, % at 3.39 µM;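 active = inhibition above the mean inhibition across the screen plus 3 SD, cut at about 25% in these data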;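 note: inhibitors block binding of the rhodamine activity-based probe so polarization drops; 0% = enzyme with DMSO and 100% = wells lacking pPAFAH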
Target sequence (Q13093 whole entry, looked up): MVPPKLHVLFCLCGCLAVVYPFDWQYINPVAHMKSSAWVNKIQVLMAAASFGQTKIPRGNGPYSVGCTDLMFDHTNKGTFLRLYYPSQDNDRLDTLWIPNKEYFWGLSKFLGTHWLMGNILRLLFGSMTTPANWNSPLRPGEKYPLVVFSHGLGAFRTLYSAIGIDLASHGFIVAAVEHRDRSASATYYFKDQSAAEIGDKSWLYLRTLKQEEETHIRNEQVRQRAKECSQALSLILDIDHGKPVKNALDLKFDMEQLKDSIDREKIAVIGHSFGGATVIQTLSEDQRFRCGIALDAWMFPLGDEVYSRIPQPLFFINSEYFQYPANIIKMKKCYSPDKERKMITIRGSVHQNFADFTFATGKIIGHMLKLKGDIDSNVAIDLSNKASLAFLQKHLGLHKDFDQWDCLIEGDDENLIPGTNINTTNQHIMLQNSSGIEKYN
PAFAH2 confirm = confirmation of human PAFAH2 inhibitors. shares compounds with PAFAH2 FP inh. recombinant PAFAH2, FP-rhodamine activity probe, fluorescence polarization. inhibition, % at 3.39 µM. hit rate 65% among 2,300. AID 493030;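 active = mean inhibition over three repeats above a set limit taken from the earlier primary screen, cut at about 30% in these data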;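 note: inhibitor blocks binding of rhodamine activity probe so polarization falls; 0% = enzyme with DMSO and 100% = wells lacking PAFAH2 protein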
The depositor's hits bear a star. In the library only some 3.1% were active in any assay of this set; here they are far more common.

How did COc1cccc(NC(=O)COC(=O)c2ccc(C)c(S(=O)(=O)N3CCCCC3)c2)c1 do in these assays?
PAFAH1B2 FP inh: 1.8; Apaf-1 inh: 1.3; PAFAH1B3 inh: 2.5; PAFAH2 FP inh: 28.0; pPAFAH inh: 1.8

How did Cc1ccc(CC2(c3ccccc3)NC(=O)NC2=O)cc1 (stereo not drawn) do in these assays?
PAFAH1B2 FP inh: -1.0; PAFAH1B3 inh: 6.8; PAFAH2 FP inh: -2.2

How did Cc1cc(OCC(=O)OCC(=O)Nc2cc(S(=O)(=O)N3CCOCC3)ccc2Cl)ccc1Cl do in these assays?
PAFAH1B2 FP inh: 9.4; Apaf-1 inh: 28.1; PAFAH1B3 inh: 8.8; PAFAH2 FP inh: 5.5; pPAFAH inh: 16.0

How did Cc1cc(C)cc(NC(=O)COC(=O)c2n[nH]c3ccccc23)c1 do in these assays?
PAFAH1B2 FP inh: 3.0; Apaf-1 inh: 8.2; PAFAH1B3 inh: 5.1; PAFAH2 FP inh: 69.7*; pPAFAH inh: -10.1; PAFAH2 confirm: 64.9*

Results for O=C(Nc1ccc(Oc2ccc(NC(=O)Nc3ccccc3Cl)cc2)cc1)Nc1ccccc1Cl ?
PAFAH1B2 FP inh: 2.3; Apaf-1 inh: 11.0; PAFAH1B3 inh: 6.4; PAFAH2 FP inh: 55.2*; pPAFAH inh: 1.2; PAFAH2 confirm: 27.0

What do the screens show for `Cc1ccc(NC(=O)c2cc(C)n(-c3ccccc3)c2C)cc1`?
PAFAH1B2 FP inh: -3.1; Apaf-1 inh: 14.3; PAFAH1B3 inh: 0.4; PAFAH2 FP inh: -1.6; pPAFAH inh: 10.0

What do the screens show for `Cc1cc(C)n(-c2ccc(C(=O)OCC(=O)Nc3ccccc3F)cc2)n1`?
PAFAH1B2 FP inh: 2.6; Apaf-1 inh: -2.8; PAFAH1B3 inh: 4.7; PAFAH2 FP inh: 61.9*; pPAFAH inh: 23.6; PAFAH2 confirm: 51.1*

How did O=C(COC(=O)c1ccc(O)cc1)Nc1cc(S(=O)(=O)N2CCOCC2)ccc1Cl do in these assays?
PAFAH1B2 FP inh: 3.1; Apaf-1 inh: 3.4; PAFAH1B3 inh: -1.7; PAFAH2 FP inh: 65.4*; pPAFAH inh: 4.9; PAFAH2 confirm: 53.8*

Results for Cc1cccc(C(=O)N2c3ccccc3C(=O)OC2c2ccc3c(c2)OCO3)c1 (stereo not drawn) ?
PAFAH1B2 FP inh: 3.8; Apaf-1 inh: 16.4; PAFAH1B3 inh: 3.5; PAFAH2 FP inh: 31.1*; pPAFAH inh: -1.2; PAFAH2 confirm: 34.2*

How did Cc1ccc(/C=c2\sc3nc(-c4ccco4)nn3c2=O)o1 do in these assays?
PAFAH1B2 FP inh: 4.7; Apaf-1 inh: 10.9; PAFAH1B3 inh: 9.5; PAFAH2 FP inh: 39.1*; pPAFAH inh: 19.9; PAFAH2 confirm: 1.1

What do the screens show for `O=C(Nc1ccc2c(c1)CCCN2C(=O)c1cccs1)c1c(F)cccc1Cl`?
PAFAH1B2 FP inh: -1.6; Apaf-1 inh: 17.3; PAFAH1B3 inh: 1.7; PAFAH2 FP inh: 0.2; pPAFAH inh: 2.9

How did CCOc1ccc(NC(=O)COC(=O)c2ccc3c(c2)OCCO3)cc1 do in these assays?
PAFAH1B2 FP inh: -2.1; Apaf-1 inh: -8.5; PAFAH1B3 inh: 3.5; PAFAH2 FP inh: 59.6*; pPAFAH inh: 10.2; PAFAH2 confirm: 54.3*

Results for COc1ccc(N2CCN(C(=O)COC(=O)c3ccc(-n4nc(C)cc4C)cc3)CC2)cc1 ?
PAFAH1B2 FP inh: -6.3; Apaf-1 inh: 1.2; PAFAH1B3 inh: 2.6; PAFAH2 FP inh: -2.1; pPAFAH inh: 9.6

How did S=C(Nc1ccccc1Cl)N1CCN(Cc2ccccc2)CC1 do in these assays?
PAFAH1B2 FP inh: 2.2; Apaf-1 inh: 4.0; PAFAH1B3 inh: -0.5; PAFAH2 FP inh: -1.2; pPAFAH inh: -6.3

How did CC(C)(C)C(=O)O/N=C1\CCS(=O)(=O)c2sccc21 do in these assays?
PAFAH1B2 FP inh: 5.6; Apaf-1 inh: -3.3; PAFAH1B3 inh: -8.0; PAFAH2 FP inh: 40.6*; pPAFAH inh: 2.3; PAFAH2 confirm: 34.0*

How did CS(=O)(=O)c1ccc(Cl)c(NC(=O)Cc2ccccc2F)c1 do in these assays?
PAFAH1B2 FP inh: 0.8; Apaf-1 inh: 6.2; PAFAH1B3 inh: 7.0; PAFAH2 FP inh: 52.2*; pPAFAH inh: 13.4; PAFAH2 confirm: 30.4*

What do the screens show for `COc1cc(Cl)c(C)cc1NC(=O)CN(C)C1CCS(=O)(=O)C1` (stereo not drawn)?
PAFAH1B2 FP inh: 2.3; Apaf-1 inh: 5.4; PAFAH1B3 inh: 3.2; PAFAH2 FP inh: 2.2; pPAFAH inh: -3.0

What do the screens show for `CC(=O)Nc1c(-c2cc(=O)oc3cc(C)ccc23)oc2ccccc12`?
PAFAH1B2 FP inh: 2.9; Apaf-1 inh: 13.4; PAFAH1B3 inh: 6.4; PAFAH2 FP inh: 4.8

How did COc1ccc(C(=O)OCC(=O)Nc2ccc(F)cc2F)cc1OC do in these assays?
PAFAH1B2 FP inh: 4.5; Apaf-1 inh: 3.3; PAFAH1B3 inh: 4.5; PAFAH2 FP inh: 76.2*; pPAFAH inh: 10.2; PAFAH2 confirm: 72.5*

How did COc1ccc(-c2nnc(SCC(=O)Nc3c(Cl)cc(Cl)cc3C(=O)O)o2)cc1 do in these assays?
PAFAH1B2 FP inh: 3.9; Apaf-1 inh: -4.1; PAFAH1B3 inh: 6.8; PAFAH2 FP inh: 10.9; pPAFAH inh: -1.5

Results for O=C(COC(=O)/C=C/c1ccco1)Nc1ccccc1 ?
PAFAH1B2 FP inh: 2.8; Apaf-1 inh: -12.7; PAFAH1B3 inh: 7.9; PAFAH2 FP inh: 85.3*; pPAFAH inh: 10.2; PAFAH2 confirm: 83.0*

What do the screens show for `Nc1nc2cc(Cl)c(Br)cc2o1`?
PAFAH1B2 FP inh: 4.8; PAFAH1B3 inh: 7.5; PAFAH2 FP inh: 3.1

How did COC/C=C/C1=CC2=CC(=O)C(C)(OC(=O)c3cccs3)C(=O)C2=CO1 (stereo not drawn) do in these assays?
Apaf-1 inh: -1.9; pPAFAH inh: 13.4

How did CC(=O)c1cccc(NC(=O)COC(=O)c2n[nH]c3ccccc23)c1 do in these assays?
PAFAH1B2 FP inh: 3.6; Apaf-1 inh: -7.1; PAFAH1B3 inh: 0.1; PAFAH2 FP inh: 46.9*; pPAFAH inh: -7.9; PAFAH2 confirm: 38.7*

How did COc1ccc(C(=O)OCC(=O)Nc2c(C)cccc2C)c(OC)c1OC do in these assays?
PAFAH1B2 FP inh: 2.3; Apaf-1 inh: 0.0; PAFAH1B3 inh: 4.1; PAFAH2 FP inh: 52.2*; pPAFAH inh: 2.2; PAFAH2 confirm: 42.9*

How did COc1cc(SC)ccc1C(=O)NC1CCCCC1 do in these assays?
PAFAH1B2 FP inh: 10.3; Apaf-1 inh: 12.1; PAFAH1B3 inh: 8.1; PAFAH2 FP inh: 0.0; pPAFAH inh: 2.9

What do the screens show for `CC(=O)Oc1ccc2nc(/C=C/c3ccccc3)oc(=O)c2c1`?
PAFAH1B2 FP inh: 2.0; Apaf-1 inh: 0.3; PAFAH1B3 inh: 5.4; PAFAH2 FP inh: 76.2*; pPAFAH inh: 0.2; PAFAH2 confirm: 71.0*

How did CC1CCN(C(=O)c2[nH]cnc2C(=O)Nc2ccc(Cl)cc2)CC1 do in these assays?
PAFAH1B2 FP inh: 6.0; Apaf-1 inh: 13.2; PAFAH1B3 inh: 0.2; PAFAH2 FP inh: 0.2; pPAFAH inh: -2.2
